Assay results from ChEMBL document CHEMBL3272055, “2,3-Disubstituted 1,8-naphthyridines as potential diuretic agents. 2. 5,7-Dimethyl derivatives” (J Med Chem, 1977).

What was measured:
Rattus norvegicus [1] = assay: Toxicity in nonloaded rat assessed as kaluretic effect by measuring increase in K+ secretion at 15 mg/kg after 6 hrs relative to control; format: organism-based; set-up: dose 15 mg/kg; conditions: in vivo
Outline: (§1)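 Nonloaded rats dosed at 2 or 15 mg/kg. Urine was collected cumulatively over 6 h and urine volume, Na+ and K+ (mequiv) measured. Values are means of eight rats, reported as drug versus control, with the Na+/K+ ratio derived from these.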

Rattus norvegicus [2] = assay: Diuretic activity in saline-loaded Wistar albino rat assessed as increase of saline-load excretion at 15 mg/kg, ip measured for 6 hrs relative to triamterene; format: functional, Urine; conditions: route intraperitoneal
Outline: (§2)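 Saline-loaded rats given compound ip, screened at 15 mg/kg, with actives retested at 2 mg/kg. Diuresis was read as urine volume output over 6 h by a modified Lipschitz method and expressed as % of the saline load excreted, as an increase over controls. A response under 21.8% above control was counted insignificant. Activity was also expressed relative to triamterene.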

Rattus norvegicus [3] = assay: Diuretic activity in nonloaded rat assessed as urine volume at 2 mg/kg after 6 hrs relative to control; format: functional; outline: as §1
Rattus norvegicus [4] = assay: Diuretic activity in nonloaded rat assessed as urine volume at 15 mg/kg after 6 hrs relative to control; format: functional; outline: as §1
Rattus norvegicus [5] = assay: Diuretic activity in saline-loaded Wistar albino rat assessed as increase of saline-load excretion at 2 mg/kg, ip measured for 6 hrs relative to triamterene; format: functional, Urine; conditions: route intraperitoneal; outline: as §2
Rattus norvegicus [6] = assay: Diuretic activity in saline-loaded Wistar albino rat assessed as increase of saline-load excretion at 15 mg/kg, ip measured for 6 hrs relative to control; format: functional, Urine; conditions: route intraperitoneal; outline: as §2
Rattus norvegicus [7] = assay: Diuretic activity in saline-loaded Wistar albino rat assessed as increase of saline-load excretion at 2 mg/kg, ip measured for 6 hrs relative to control; format: functional, Urine; conditions: route intraperitoneal; outline: as §2
Rattus norvegicus [8] = assay: Toxicity in nonloaded rat assessed as kaluretic effect by measuring increase in K+ secretion at 2 mg/kg after 6 hrs relative to control; format: organism-based; set-up: dose 2 mg/kg; conditions: in vivo; outline: as §1
Rattus norvegicus [9] = assay: Ratio of natriuretic activity in nonloaded rat assessed as increase in Na+ secretion at 15 mg/kg to kaliuretic activity in nonloaded rat assessed as increase in K+ secretion at 15 mg/kg; outline: as §1
Rattus norvegicus [10] = assay: Natriuretic activity in nonloaded rat assessed as increase in Na+ secretion at 15 mg/kg after 6 hrs relative to control; format: functional; outline: as §1
Rattus norvegicus [11] = assay: Ratio of natriuretic activity in nonloaded rat assessed as increase in Na+ secretion at 2 mg/kg to kaliuretic activity in nonloaded rat assessed as increase in K+ secretion at 2 mg/kg; outline: as §1
Rattus norvegicus [12] = assay: Natriuretic activity in nonloaded rat assessed as increase in Na+ secretion at 2 mg/kg after 6 hrs relative to control; format: functional; outline: as §1

For `CCCCNC(=O)c1cc2c(C)cc(C)nc2nc1N`, the Activity (Rattus norvegicus [1]) was 0.25 milliequivalent, the “fold change (FC)” value (Rattus norvegicus [2]) was 2.64 and the Activity (Rattus norvegicus [3]) was 3.7 mL. For the same compound, the Activity (Rattus norvegicus [4]) was 4.1 mL, the “fold change (FC)” value (Rattus norvegicus [5]) was 1.25 and the Activity (Rattus norvegicus [6]) was 152.7%. For the same compound, the Activity (Rattus norvegicus [7]) was 43.2%, the Activity (Rattus norvegicus [8]) was 0.217 milliequivalent and the Ratio (Rattus norvegicus [9]) was 1.71. The Activity (Rattus norvegicus [10]) was 0.427 milliequivalent, the Ratio (Rattus norvegicus [11]) was 2.17 and the Activity (Rattus norvegicus [12]) was 0.471 milliequivalent.
With `CCNC(=O)c1cc2c(C)cc(C)nc2nc1N` the Activity (Rattus norvegicus [1]) was 0.301 milliequivalent, the “fold change (FC)” value (Rattus norvegicus [2]) was 0.83 and the Activity (Rattus norvegicus [4]) was 3.7 mL. It also gave an Activity (Rattus norvegicus [6]) of 47.7%, an Activity (Rattus norvegicus [7]) of less than 21.8% and a Ratio (Rattus norvegicus [9]) of 1.64. It also gave an Activity (Rattus norvegicus [10]) of 0.495 milliequivalent.
With `CCCNC(=O)c1cc2c(C)cc(C)nc2nc1N` the Activity (Rattus norvegicus [1]) was 0.25 milliequivalent, the “fold change (FC)” value (Rattus norvegicus [2]) was 0.93 and the Activity (Rattus norvegicus [4]) was 3.9 mL. It also gave an Activity (Rattus norvegicus [6]) of 53.7%, an Activity (Rattus norvegicus [7]) of less than 21.8% and a Ratio (Rattus norvegicus [9]) of 1.64. The Activity (Rattus norvegicus [10]) was 0.41 milliequivalent.
For `CCCCCNC(=O)c1cc2c(C)cc(C)nc2nc1N`, the Activity (Rattus norvegicus [1]) was 0.263 milliequivalent, the “fold change (FC)” value (Rattus norvegicus [2]) was 0.4 and the Activity (Rattus norvegicus [4]) was 2.9 mL. For the same compound, the Activity (Rattus norvegicus [6]) was 23.4%, the Activity (Rattus norvegicus [7]) was less than 21.8% and the Ratio (Rattus norvegicus [9]) was 1.48. For the same compound, the Activity (Rattus norvegicus [10]) was 0.39 milliequivalent.
For `COC(=O)c1cc2c(C)cc(C)nc2nc1N`, the Activity (Rattus norvegicus [1]) was 0.21 milliequivalent, the “fold change (FC)” value (Rattus norvegicus [2]) was 0.82 and the Activity (Rattus norvegicus [4]) was 1.6 mL. It also gave an Activity (Rattus norvegicus [6]) of 47.3%, an Activity (Rattus norvegicus [7]) of less than 21.8% and a Ratio (Rattus norvegicus [9]) of 1.05. For the same compound, the Activity (Rattus norvegicus [10]) was 0.221 milliequivalent.
`Cl.NC(=O)c1cc2cccnc2nc1N.O` was tested, and the Activity (Rattus norvegicus [1]) was 0.161 milliequivalent, the “fold change (FC)” value (Rattus norvegicus [2]) was 1.41 and the Activity (Rattus norvegicus [4]) was 5.3 mL. For the same compound, the “fold change (FC)” value (Rattus norvegicus [5]) was 3, the Activity (Rattus norvegicus [6]) was 67.5% and the Activity (Rattus norvegicus [7]) was 62.9%. It also gave a Ratio (Rattus norvegicus [9]) of 4.75 and an Activity (Rattus norvegicus [10]) of 0.765 milliequivalent.
`Nc1nc(N)c2nc(-c3ccccc3)c(N)nc2n1` [TRIAMTERENE] gave an Activity (Rattus norvegicus [1]) of 0.136 milliequivalent, an Activity (Rattus norvegicus [4]) of 4.9 mL and an Activity (Rattus norvegicus [6]) of 57.8%. It also gave an Activity (Rattus norvegicus [7]) of 34.5%, a Ratio (Rattus norvegicus [9]) of 5.84 and an Activity (Rattus norvegicus [10]) of 0.804 milliequivalent.
